From ChEMBL document CHEMBL1123083, “Synthesis and antiherpetic activity of (S)-, (R)-, and (+/-)-9-[(2,3-dihydroxy-1-propoxy)methyl]guanine, linear isomers of 2'-nor-2'-deoxyguanosine” (J Med Chem, 1985)
≈ marks a conversion by molar mass, not a printed value.

How the values were obtained:
[1] = tested on: DNA polymerase (Homo sapiens); experiment: Evaluated for DNA polymerase inhibition activity against HeLa cells.
Human alphaherpesvirus 1 [2] = experiment: Efficacy was evaluated against Systemic HSV-1 infection in mice at a daily dose of 0.8 mg/kg administered subcutaneously; Tested mice 10; format: organism-based; design: dose 0.8 mg/kg, route subcutaneous; conditions: mouse, in vivo, sc
In short: (§1)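 ICR/Ha mice (10–20 g, mixed sex) were infected intraperitoneally with 50–100 LD50 of HSV-1 Schooler. Subcutaneous dosing of 0.1 mL twice daily for 4 days started immediately after infection. Groups were of about 10 mice. Survival was recorded daily for 15 days and reported as survivors/total and mean survival time (95% CI). Transformed survival times were compared with placebo-treated infected mice (p < 0.05).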

Human alphaherpesvirus 1 [3] = experiment: Efficacy was evaluated against Systemic HSV-1 infection in mice at a daily dose of 0.8 mg/kg administered subcutaneously; format: ADME, organism-based; design: dose 0.8 mg/kg, route subcutaneous; conditions: mouse, in vivo, sc
In short: as §1

Human alphaherpesvirus 2 [4] = experiment: In vitro anti viral activity tested against HSV-2(Curtis) virus on Rabbit kidney cell cultures; 25-50; format: functional; conditions: Human alphaherpesvirus 2, kidney; read-out: ED50 (the source's name)
In short: (§2)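 Confluent primary rabbit kidney monolayers were preincubated with serial drug dilutions in EMEM with 2% fetal calf serum and neomycin. They were then challenged with about 10 TCID50 of HSV-1 Schooler or HSV-2 Curtis and incubated at 37 °C. Cytopathology was scored on day 5. ED50 is the concentration preventing cytopathology in half of the infected cultures.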

Human alphaherpesvirus 1 [5] = experiment: In vitro anti viral activity tested against HSV-1(Schooler) virus on Rabbit kidney cell cultures.; format: functional; conditions: Human alphaherpesvirus 1, kidney; read-out: ED50 (the source's name)
In short: as §2

Human alphaherpesvirus 1 [6] = experiment: Efficacy was evaluated against Systemic HSV-1 infection in mice at a daily dose of 3.1 mg/kg administered subcutaneously; format: ADME, organism-based; design: dose 3.1 mg/kg, route subcutaneous; conditions: mouse, in vivo, sc
In short: as §1

Human alphaherpesvirus 1 [7] = experiment: Efficacy was evaluated against Systemic HSV-1 infection in mice at a daily dose of 3.1 mg/kg administered subcutaneously; Tested mice 10; format: ADME, organism-based; design: dose 3.1 mg/kg, route subcutaneous; conditions: mouse, in vivo, sc
In short: as §1

Human alphaherpesvirus 1 [8] = experiment: Efficacy was evaluated against Systemic HSV-1 infection in mice at a daily dose of 12.5 mg/kg administered subcutaneously; Tested mice 10; format: organism-based; design: dose 12.5 mg/kg, route subcutaneous; conditions: mouse, in vivo, sc
In short: as §1

Human alphaherpesvirus 1 [9] = experiment: Evaluated for DNA polymerase inhibition activity against herpes simplex virus-1 (HSV-1); format: functional
In short: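 Step II mixture supplied the phosphorylated test material. Step I: compound with HSV-1 thymidine kinase, 4 h, 37 °C. Step II: then HSV-1-infected HeLa crude extract plus GMP kinase, overnight, 30 °C. A 20 μL sample went to a 1 h, 37 °C DNA polymerase assay at pH 8 with activated salmon sperm DNA, 0.05 mM each dNTP ([³H]dTTP) and infected HeLa extract. (NH₄)₂SO₄ 0.1 M was present for the viral enzyme and omitted for the cellular polymerases. Read-out: TCA-precipitable radioactivity.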

Human alphaherpesvirus 1 [10] = experiment: Efficacy was evaluated against Systemic HSV-1 infection in mice at a daily dose of 12.5 mg/kg administered subcutaneously; format: ADME, organism-based; design: dose 12.5 mg/kg, route subcutaneous; conditions: mouse, in vivo, sc
In short: as §1

Human alphaherpesvirus 2 [11] = experiment: In vitro anti viral activity tested against HSV-2(Curtis) virus on Rabbit kidney cell cultures.; format: functional; conditions: Human alphaherpesvirus 2, kidney; read-out: ED50 (the source's name)
In short: as §2

Row | SMILES | Inhibition [1] | Survivors (Human alphaherpesvirus 1 [2]) | Average survival (Human alphaherpesvirus 1 [3]) | EC50 (Human alphaherpesvirus 2 [4]) | EC50 (Human alphaherpesvirus 1 [5]) | Average survival (Human alphaherpesvirus 1 [6]) | Survivors (Human alphaherpesvirus 1 [7]) | Survivors (Human alphaherpesvirus 1 [8]) | Inhibition (Human alphaherpesvirus 1 [9]) | Average survival (Human alphaherpesvirus 1 [10]) | EC50 (Human alphaherpesvirus 2 [11])
1 | Nc1nc(O)c2ncn(COCC(O)CO)c2n1 (single isomer, unassigned; form 1) | 0% | 0 | 6.3 days | 25 µg/mL (≈ 97.9 µM) | 25 µg/mL (≈ 97.9 µM) | 6.5 days | 1 | 1 | 7% | 7.5 days | –
2 | Nc1nc(O)c2ncn(COCC(O)CO)c2n1 (configuration not stated) | – | – | – | – | 3 µg/mL (≈ 11.8 µM) | – | – | – | – | – | 6 µg/mL (≈ 23.5 µM)
